One experiment has as its system LNCaP. The experiment is described as follows: Cytotoxicity against human LNCAP cells assessed as reduction in cell viability after 72 hrs by CellTiter96 AQueous one solution cell proliferation assay. It counts as functional, cell-based. Summed up:
(§1)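 MTS viability in RPMI with 5% fetal calf serum, 2.0 mM L-glutamine, nonessential amino acids, 1.0 mM pyruvate, penicillin/streptomycin, 10 mM HEPES and 2-mercaptoethanol. Cells were seeded at 10 000 (LNCaP) or 5000 (others) and grown overnight at 37 °C. Serial dilutions in DMSO went into triplicate wells for 72 h. MTS was read at 490 nm after 2 h. IC50 ± SD from dose–response curves, at least three independent experiments.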

The subject of a further experiment is CWR22R. The experiment is described as follows: Cytotoxicity against human 22Rv1 cells assessed as reduction in cell viability after 72 hrs by CellTiter96 AQueous one solution cell proliferation assay. It counts as functional, cell-based. To be noted: 22Rv1, 72 h. An outline of the steps: as §1
For another experiment, the system named is HFF. In words: Cytotoxicity against HFF cells assessed as reduction in cell viability after 72 hrs by CellTiter96 AQueous one solution cell proliferation assay. In kind it is cell-based. Particulars: Homo sapiens. An outline of the steps: as §1
In a further experiment the test system is ACHN. The experiment is described as follows: Cytotoxicity against human ACHN cells assessed as reduction in cell viability after 72 hrs by CellTiter96 AQueous one solution cell proliferation assay. In kind it is functional, cell-based. Summed up:
as §1

The test system of a further experiment is M14. The experiment is described as follows: Cytotoxicity against human M14 cells assessed as reduction in cell viability after 72 hrs by CellTiter96 AQueous one solution cell proliferation assay. To be noted: M14, 72 h. In kind it is functional, cell-based. An outline of the steps: (§2)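 MTS viability in DMEM with 5% fetal calf serum, 2.0 mM L-glutamine, nonessential amino acids, 1.0 mM pyruvate, penicillin/streptomycin, 10 mM HEPES and 2-mercaptoethanol. 5000 cells were grown overnight at 37 °C. Serial DMSO dilutions went into triplicate wells for 72 h. MTS absorbance was read at 490 nm after 2 h. IC50 ± SD from at least three independent dose–response experiments.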

Another experiment has as its system SK-MEL-28. In words: Cytotoxicity against human SK-MEL-28 cells assessed as reduction in cell viability after 72 hrs by CellTiter96 AQueous one solution cell proliferation assay. In kind it is functional, cell-based. To be noted: SK-MEL-28, 72 h. Summed up:
as §2

Where only a bound is given, the exact number is not on record here.

`CC1=C(C)C(=O)O[C@@H]([C@](C)(O)[C@]2(O)CC[C@@]3(O)[C@@H]4CC=C5CC=CC(=O)[C@]5(C)[C@H]4CC[C@]23C)C1` [WITHANOLIDE F]: the IC50 with LNCaP is 130 nM; in the experiment with CWR22R, 70 nM; in the experiment on HFF, over 2000 nM; with ACHN it was over 2000 nM; in the experiment on M14, over 2000 nM; in the experiment with SK-MEL-28, over 2000 nM.

Take `CC1=C(C)C(=O)O[C@@H]([C@](C)(O)[C@]2(O)CC[C@@]3(O)[C@@H]4C[C@H]5O[C@]56[C@@H](O)C=CC(=O)[C@]6(C)[C@H]4CC[C@]23C)C1`: the IC50 was 160 nM with LNCaP; 90 nM in the experiment on CWR22R; over 2000 nM in the experiment with HFF; over 2000 nM in the experiment with ACHN; over 2000 nM in the experiment with M14; over 2000 nM in the experiment on SK-MEL-28.

On to `CC1=C(C)C(=O)O[C@@H]([C@](C)(O)[C@]2(O)CC[C@@]3(O)[C@@H]4[C@@H](O)[C@H]5O[C@]56CC=CC(=O)[C@]6(C)[C@H]4CC[C@]23C)C1`, for which the IC50 in the experiment with LNCaP is 330 nM; in the experiment on CWR22R, 260 nM; in the experiment with HFF, over 2000 nM; with ACHN it was over 2000 nM; with M14, over 2000 nM; in the experiment on SK-MEL-28, over 2000 nM.

With `CC1=C(C)C(=O)O[C@@H]([C@](C)(O)[C@]2(O)CC[C@@]3(O)[C@@H]4[C@@H](O)C=C5CC=CC(=O)[C@]5(C)[C@H]4CC[C@]23C)C1`, the IC50 in the experiment with LNCaP is 330 nM; with CWR22R it was 560 nM; in the experiment with HFF, over 2000 nM; in the experiment with ACHN, over 2000 nM; in the experiment with M14, over 2000 nM; with SK-MEL-28, over 2000 nM.

In the case of `CC1=C(C)C(=O)O[C@@H]([C@](C)(O)[C@]2(O)CC[C@@]3(O)[C@@H]4C[C@H]5O[C@]56CC=CC(=O)[C@]6(C)[C@H]4CC[C@]23C)C1` [WITHANOLIDE E], the IC50 was 60 nM with LNCaP; 70 nM with CWR22R; over 2000 nM in the experiment on HFF; 460 nM with ACHN; over 2000 nM in the experiment with M14; over 2000 nM in the experiment with SK-MEL-28.

For `CO[C@H]1C=CC(=O)[C@]2(C)[C@H]3CC[C@]4(C)[C@](O)([C@@](C)(O)[C@H]5CC(C)=C(C)C(=O)O5)CC[C@@]4(O)[C@@H]3C[C@H]3O[C@]132`, the IC50 in the experiment with LNCaP is 330 nM; in the experiment on CWR22R it was 240 nM; with HFF it was over 2000 nM; in the experiment on ACHN it was over 2000 nM; in the experiment on M14 it was over 2000 nM; in the experiment on SK-MEL-28, over 2000 nM.

On to `CC1=C(C)C(=O)O[C@@H]([C@](C)(O)[C@]2(O)CC[C@@]3(O)[C@@H]4[C@@H](O)C=C5C=CCC(=O)[C@]5(C)[C@H]4CC[C@]23C)C1`, for which the IC50 with LNCaP is 940 nM; with CWR22R, 990 nM; in the experiment on HFF, over 2000 nM; in the experiment on ACHN, over 2000 nM; in the experiment with M14 it was over 2000 nM; with SK-MEL-28, over 2000 nM.

For `CC1=C(CO)C[C@H]([C@](C)(O)[C@]2(O)CC[C@@]3(O)[C@@H]4CC=C5CC=CC(=O)[C@]5(C)[C@H]4CC[C@]23C)OC1=O`, the IC50 in the experiment on LNCaP is 240 nM; in the experiment with CWR22R, 210 nM; with HFF, over 2000 nM; with ACHN, over 2000 nM; in the experiment on M14, over 2000 nM; in the experiment with SK-MEL-28 it was over 2000 nM.

With `CC(=O)OC[C@]12CC[C@H]3[C@@H](C[C@H]4O[C@]45CC=CC(=O)[C@]35C)[C@]1(O)CC[C@@]2(O)[C@@](C)(O)[C@H]1CC(C)=C(C)C(=O)O1`, the IC50 in the experiment on CWR22R is 30 nM; in the experiment on HFF, over 2000 nM; with ACHN, 570 nM; in the experiment with M14, over 2000 nM; with SK-MEL-28, over 2000 nM.

Take `COc1cccc2c1C(=O)c1c(O)c3c(c(O)c1C2=O)C[C@@](O)(C(=O)CO)C[C@@H]3O[C@H]1C[C@H](N)[C@H](O)[C@H](C)O1` [DOXORUBICIN]: the IC50 in the experiment on LNCaP was 20 nM; in the experiment on CWR22R it was 20 nM; with ACHN, 20 nM; with M14, 90 nM; with SK-MEL-28, 250 nM.

Values taken from ChEMBL document CHEMBL4190220, “Withanolides from Aeroponically Grown Physalis peruviana and Their Selective Cytotoxicity to Prostate Cancer and Renal Carcinoma Cells” (J Nat Prod, 2017).
